Converted amounts (≈) assume the structure as drawn. The source made the active and inactive calls. No cut-off for these calls is given here.

The text below walks through data of ChEMBL document CHEMBL1145823, “Docking and database screening reveal new classes of Plasmodium falciparum dihydrofolate reductase inhibitors” (J Med Chem, 2003).

Data set [1] has as its target Bifunctional dihydrofolate reductase-thymidylate synthase (Plasmodium falciparum K1, UniProt P13922, A16V/S108T). Kind of data set: Inhibition constant against PfDHFR (Plasmodium falciparum dihydrofolate reductase) with double (A16V + S108T) mutations. Summed up: (§1)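 Recombinant wild-type or mutant PfDHFR, expressed in bacteria (induction at 20 °C for 20 h) and purified on methotrexate-Sepharose. Spectrophotometric assay in 50 mM TES pH 7.0, 75 mM β-mercaptoethanol, 1 mg/mL BSA, with 100 μM each H2-folate and NADPH. Started with enzyme (0.6–1 nM). Ki from IC50 = Ki(1+[S]/Km), assuming competitive binding.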

The target of data set [2] is Bifunctional dihydrofolate reductase-thymidylate synthase (Plasmodium falciparum K1, UniProt P13922, C59R/I164L/N51I/S108N). The data set can be described thus: Inhibition constant against PfDHFR (Plasmodium falciparum dihydrofolate reductase) with quadruple (N51I + C59R + S108N + I164L) mutations. In a few lines: as §1
Data set [3] deals with Bifunctional dihydrofolate reductase-thymidylate synthase (Plasmodium falciparum K1, UniProt P13922, A16V). Kind of data set: Inhibition constant against PfDHFR (Plasmodium falciparum dihydrofolate reductase) with single A16V mutation. In a few lines:
as §1

For data set [4], the target named is Bifunctional dihydrofolate reductase-thymidylate synthase (Plasmodium falciparum K1, UniProt P13922, S108T). Kind of data set: Inhibition constant against PfDHFR (Plasmodium falciparum dihydrofolate reductase) with single S108T mutation. In a few lines:
as §1

The target in data set [5] is Bifunctional dihydrofolate reductase-thymidylate synthase (Plasmodium falciparum K1, UniProt P13922). Kind of data set: Inhibition constant against wild-type PfDHFR (Plasmodium falciparum dihydrofolate reductase). In a few lines: as §1
In data set [6] the target is Bifunctional dihydrofolate reductase-thymidylate synthase (Plasmodium falciparum K1, UniProt P13922, C59R/I164L/S108N). Kind of data set: Inhibition constant against PfDHFR (Plasmodium falciparum dihydrofolate reductase) with triple (C59R + S108N + I164L) mutations. Summed up:
as §1

Data set [7] concerns the target Bifunctional dihydrofolate reductase-thymidylate synthase (Plasmodium falciparum K1) (UniProt P13922). The data set can be described thus: Inhibition constant for PfDHFR (Plasmodium falciparum dihydrofolate reductase) with single S108T mutation; Not active. In a few lines:
(§2)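 Recombinant wild-type or mutant PfDHFR, expressed in bacteria (induction at 20 °C for 20 h) and purified on methotrexate-Sepharose. Spectrophotometric assay in 50 mM TES pH 7.0, 75 mM β-mercaptoethanol, 1 mg/mL BSA, with 100 μM each H2-folate and NADPH. Started with enzyme (0.6–1 nM). […] Ki from IC50 = Ki(1+[S]/Km), assuming competitive binding.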

Data set [8] has the same target. Kind of data set: Inhibition constant for PfDHFR (Plasmodium falciparum dihydrofolate reductase) with quadruple (N51I + C59R + S108N + I164L) mutations; Not active. In a few lines: as §2
The target is the same in data set [9]. Kind of data set: Inhibition constant for PfDHFR (Plasmodium falciparum dihydrofolate reductase) with triple (C59R + S108N + I164L) mutations; Not active. In a few lines:
as §2

The target is the same in data set [10]. Kind of data set: Inhibition constant for PfDHFR (Plasmodium falciparum dihydrofolate reductase) with single A16V mutation; Not active. Summed up:
as §2

Data set [11] shares this target. Kind of data set: Inhibition constant for PfDHFR (Plasmodium falciparum dihydrofolate reductase) with double (A16V + S108T) mutations; Not active. Summed up:
as §2

For data set [12] the target is unchanged. Kind of data set: Inhibition constant against wild-type PfDHFR (Plasmodium falciparum dihydrofolate reductase); Not active. In a few lines: as §2
The target is the same in data set [13]. The data set can be described thus: Inhibition constant against wild-type PfDHFR (Plasmodium falciparum dihydrofolate reductase) at 750 uM; Inactive. In a few lines: as §2
Data set [14] shares this target. Kind of data set: Inhibition constant for resistant mutant PfDHFR (Plasmodium falciparum dihydrofolate reductase) at 750 uM; Inactive. Summed up: as §2
Data set [15] has the same target. The data set can be described thus: Inhibition constant against wild-type PfDHFR (Plasmodium falciparum dihydrofolate reductase); Inactive. Summed up: as §2
The target is the same in data set [16]. The data set can be described thus: Inhibition constant for resistant mutant PfDHFR (Plasmodium falciparum dihydrofolate reductase); Inactive. In a few lines:
as §2

For data set [17] the target is unchanged. The data set can be described thus: Inhibition constant for PfDHFR (Plasmodium falciparum dihydrofolate reductase) with triple (C59R + S108N + I164L) mutations at a concentration of 100 uM; Not active. Summed up: as §2
The target is the same in data set [18]. Kind of data set: Inhibition constant against wild-type PfDHFR (Plasmodium falciparum dihydrofolate reductase) at a concentration of 100 uM; Not active. In a few lines:
as §2

The target is the same in data set [19]. The data set can be described thus: Inhibition constant for PfDHFR (Plasmodium falciparum dihydrofolate reductase) with double (A16V + S108T) mutations at a concentration of 100 uM; Not active. In a few lines: as §2
Data set [20] has the same target. The data set can be described thus: Inhibition constant for PfDHFR (Plasmodium falciparum dihydrofolate reductase) with single S108T mutation at a concentration of 100 uM; Not active. Summed up:
as §2

The target is the same in data set [21]. The data set can be described thus: Inhibition constant for PfDHFR (Plasmodium falciparum dihydrofolate reductase) with single A16V mutation at a concentration of 100 uM; Not active. Summed up: as §2
The nature of data set [22]: Determined the solubility of the compound. The data set is classed as ADME. The conditions noted are these: read-out: S.

Bifunctional dihydrofolate reductase-thymidylate synthase (Plasmodium falciparum K1, UniProt P13922, A16V/S108T), sequence (P13922 whole entry, looked up, stated change not applied): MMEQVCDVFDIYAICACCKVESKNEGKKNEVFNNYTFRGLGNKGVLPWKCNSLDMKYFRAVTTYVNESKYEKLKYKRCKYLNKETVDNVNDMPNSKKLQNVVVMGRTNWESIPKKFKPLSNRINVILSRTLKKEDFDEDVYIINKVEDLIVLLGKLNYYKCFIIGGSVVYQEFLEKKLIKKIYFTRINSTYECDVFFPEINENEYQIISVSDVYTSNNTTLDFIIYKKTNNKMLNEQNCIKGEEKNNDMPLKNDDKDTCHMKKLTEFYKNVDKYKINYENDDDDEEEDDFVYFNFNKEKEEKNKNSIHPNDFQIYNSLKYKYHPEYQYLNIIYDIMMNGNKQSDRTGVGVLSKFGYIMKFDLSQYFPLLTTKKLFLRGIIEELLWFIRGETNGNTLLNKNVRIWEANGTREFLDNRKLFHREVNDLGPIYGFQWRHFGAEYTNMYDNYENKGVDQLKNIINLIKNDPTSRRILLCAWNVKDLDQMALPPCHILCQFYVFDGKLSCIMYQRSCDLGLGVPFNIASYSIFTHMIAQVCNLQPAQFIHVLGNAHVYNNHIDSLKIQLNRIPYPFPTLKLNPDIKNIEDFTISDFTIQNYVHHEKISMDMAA
Bifunctional dihydrofolate reductase-thymidylate synthase (Plasmodium falciparum K1, UniProt P13922, C59R/I164L/N51I/S108N), sequence (P13922 whole entry, looked up, stated change not applied): as above
Bifunctional dihydrofolate reductase-thymidylate synthase (Plasmodium falciparum K1), sequence (P13922 whole entry, looked up): as the sequence (P13922 whole entry, looked up, stated change not applied) above
Bifunctional dihydrofolate reductase-thymidylate synthase (Plasmodium falciparum K1, UniProt P13922), sequence (P13922 whole entry): as the sequence (P13922 whole entry, looked up, stated change not applied) above
Bifunctional dihydrofolate reductase-thymidylate synthase (Plasmodium falciparum K1, UniProt P13922, C59R/I164L/S108N), sequence (P13922 whole entry, looked up, stated change not applied): as above
Bifunctional dihydrofolate reductase-thymidylate synthase (Plasmodium falciparum K1, UniProt P13922, S108T), sequence (P13922 whole entry, looked up, stated change not applied): as above
Bifunctional dihydrofolate reductase-thymidylate synthase (Plasmodium falciparum K1, UniProt P13922, A16V), sequence (P13922 whole entry A16V): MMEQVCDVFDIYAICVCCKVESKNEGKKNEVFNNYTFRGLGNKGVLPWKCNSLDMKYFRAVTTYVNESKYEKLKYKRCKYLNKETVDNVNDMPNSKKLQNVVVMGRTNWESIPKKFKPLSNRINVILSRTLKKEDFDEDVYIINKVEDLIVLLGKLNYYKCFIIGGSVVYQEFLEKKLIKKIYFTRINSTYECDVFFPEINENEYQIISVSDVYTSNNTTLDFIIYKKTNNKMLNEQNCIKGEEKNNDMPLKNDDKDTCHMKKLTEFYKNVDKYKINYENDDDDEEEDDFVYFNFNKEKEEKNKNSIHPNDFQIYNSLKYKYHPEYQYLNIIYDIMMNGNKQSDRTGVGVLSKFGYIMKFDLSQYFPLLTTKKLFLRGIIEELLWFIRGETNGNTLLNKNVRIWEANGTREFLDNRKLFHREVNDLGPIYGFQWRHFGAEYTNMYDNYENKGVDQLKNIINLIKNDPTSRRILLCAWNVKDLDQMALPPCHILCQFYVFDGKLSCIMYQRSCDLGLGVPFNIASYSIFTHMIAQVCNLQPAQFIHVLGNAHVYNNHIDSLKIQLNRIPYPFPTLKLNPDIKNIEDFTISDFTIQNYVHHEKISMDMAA

As for `N=C(NO)c1ccc(CNC(=O)c2ccc(Cl)cc2)cc1`, the inhibition constant Ki in [1] was determined as 57 µM; in data set [2] it was 36.6 µM; in data set [3], 58 µM; in data set [4], 12.3 µM; in data set [5], 77.2 µM; in data set [6] it was 93 µM.
On to `C=CCNC(=S)NNC(=O)c1cccn(Cc2cccc(Cl)c2)c1=O`, for which the Ki worked out at 17 µM in data set [1]; 10.6 µM in data set [2]; 13 µM in data set [3]; 1.7 µM in data set [4]; 15.2 µM in data set [5]; 10 µM in data set [6].
On to `CC1(C)N=C(N)N=C(N)N1c1ccc(Cl)cc1` [CYCLOGUANIL], for which the inhibition constant (Ki) was determined as 2.13 µM in data set [1]; 0.73 µM in data set [2]; 0.57 µM in [3]; 0.0016 µM in data set [4]; 1.14 µM in [6].
Regarding `N/N=C(\S)Nc1ccc(OCc2ccccc2)cc1`, the inhibitory constant (Ki) in data set [1] stood at 55.6 µM; in [2], 26.5 µM; in [3], 15.4 µM; in data set [4] it was 5.2 µM; in data set [5], 13.7 µM; in [6], 13.4 µM.
On to `NC(=O)Nc1ccc(Oc2ncc(C(F)(F)F)cc2Cl)cc1`, for which the NA entry in data set [7], in data set [8], in data set [9], in data set [10], in [11] and in [12] was “inactive” each time.
With `C/N=C(\S)NNC(=O)c1cccn(Cc2cccc(Cl)c2)c1=O`, the Ki is 13.6 µM in [1]; 19.4 µM in data set [2]; 5.9 µM in data set [3]; 1.8 µM in data set [4]; 11.3 µM in [5]; 7.1 µM in data set [6].
As for `N/C(=N\O)c1cccc(CS(=O)(=O)c2ccc(Cl)cc2)c1`, the inhibitory constant (Ki) in data set [1] came to 106 µM; in data set [2] it was 34.5 µM; in data set [3], 38 µM; in data set [4] it was 30 µM; in data set [5] it was 102 µM; in [6], 105 µM.
For the compound `Cc1nc(S)nc(O)c1Cc1c(F)cccc1Cl`, the IA result in data set [13] and in data set [14] was “inactive” throughout.
Take `N/C(=N/O)c1ccc(Oc2c(Cl)cncc2Cl)cc1`: the Ki in [1] came to 6.2 µM; in data set [2], 27.8 µM; in [3], 23.6 µM; in data set [4] it was 16 µM; in data set [5] it was 25.2 µM; in data set [6] it was 24.4 µM.
As for `N=c1nc(N)nc(Nc2ccccc2)n1-c1ccccc1`, the IA result in data set [15] and in data set [16] was “inactive” in each case.
For `Oc1nnc(-c2ccccc2)c(-c2ccccc2)n1`, the IA result in data set [15] and in data set [16] was “inactive” each time.
For `N=C(S)N/N=C/c1ccc(Oc2ncc(C(F)(F)F)cc2Cl)cc1`, the Ki in data set [1] was 34 µM; in [2], 9.3 µM; in data set [3], 6.8 µM; in data set [4], 2.3 µM; in data set [6] it was 12.5 µM.
As to `NC(=O)NC(=O)Cc1ccccc1`, the NA entry in data set [7], in data set [8], in data set [9], in data set [10], in [11] and in [12] was “inactive” throughout.
As for `NC(=O)Nc1ccc(Cc2ccc(NC(N)=O)cc2)cc1`, the NA entry in data set [7], in data set [8], in data set [9], in data set [10], in data set [11] and in [12] was “inactive” throughout.
As to `N=C(NO)c1ccc(Oc2cc(Cl)cc(Cl)c2)c([N+](=O)[O-])c1`, the inhibitory constant (Ki) in data set [1] was found to be 9.8 µM; in data set [2] it was 32.6 µM; in data set [3] it was 36.8 µM; in data set [4] it was 4.2 µM; in data set [6], 22.2 µM.
As to `C/C(=N\N=C(/N)S)c1ccc(Oc2c(Cl)cncc2Cl)cc1`, the Ki in [1] amounted to 2.1 µM; in data set [2] it was 1.5 µM; in data set [3], 0.7 µM; in [4], 1 µM; in data set [5] it was 0.9 µM; in [6], 0.6 µM.
For `CNC(=O)Nc1ccc(Cc2ccc(NC(=O)NC)cc2)cc1`, the NA entry in data set [7], in [8], in data set [9], in [10], in [11] and in [12] was “inactive” in each case.
On to `NC1=NC(c2ccccc2)C(C(=O)c2ccccc2)N1` (stereo not drawn), for which the NA result in data set [17], in data set [8], in data set [18], in [19], in data set [20] and in [21] was “inactive” in each case.
Turning to `NNc1nc2ccccc2nc1NN`, the Ki was determined as 11.4 µM in data set [1]; 9.7 µM in data set [2]; 3.4 µM in data set [3]; 0.8 µM in data set [4]; 3.6 µM in [5]; 2.7 µM in [6].
Take `Nc1nccc(-c2csc(COc3ccc(Cl)cc3)n2)n1`: the solubility in data set [22] worked out at 25 µM (≈ 7.97 µg/mL).
With `NC(=S)N/N=C/c1ccccc1` [PHENYLTHIOSEMICARBAZONE], the Ki in data set [1] turned out to be 50 µM; in data set [2] it was 37.2 µM; in data set [3], 29.6 µM; in data set [4] it was 9 µM; in data set [5] it was 23.6 µM; in data set [6] it was 28.9 µM.
For `Sc1nnc(-c2ccccc2)c(-c2ccccc2)n1`, the IA result in data set [15] and in data set [16] was “inactive” in each case.
Turning to `COC(=O)c1sccc1-c1ccc(/C(C)=N/NC(N)=O)o1`, the Ki in data set [1] was 19.7 µM; in [2] it was 16 µM; in data set [3] it was 15.3 µM; in data set [4] it was 4.2 µM; in [6], 7.5 µM.

By Ki is commonly meant a measure of affinity in units of concentration, obtained from inhibition or displacement.
